Rows were chosen to be rich in hits. Some 6.3% of all compounds tested hit in one or more screens of this group.
Ecoli tolC = blocks growth of E. coli BW25113 tolC mutant. AID 573. growth inhibition, % at 10 µM (by protocol). actives 2.2% (n = 65,000). OD615;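 active means growth inhibition at or above a cutoff equal to the mean over every tested compound plus 3 SD, cut at about 60% in these data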;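 further: growth measured after 20 h incubation at 37 °C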
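Test system – E. coli BW25113 ΔtolC::kan, tolC deletion mutant strain · Detection – OD at 615 nm · Buffer or medium – LB with kanamycin 50 µg/mL · Times – 20 h compound exposure of bacteria at 37 °C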
PostGolgi yeast = growth inhibition of a yeast mutant, post-Golgi transport screen | post-Golgi transport phenotypic cell assay | inhibition, % at 10 µM | actives 0.9% (n = 98,000) | AID 739;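 further: yeast cells grown in 1536-well plates; yeast grown about 18 h at 30C before absorbance read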
Ecoli WT expand = E. coli BW25113 growth inhibition, expanded screen | OD600 absorbance | growth inhibition, % at 100 µM | actives 0.15% (n = 98,000);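 active means growth inhibition above about 50% at one test dose, limit read from the data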;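 further: growth measured after 20 h incubation at 37 °C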
PostGolgi ctrl = yeast control strain growth, post-Golgi counter-screen | AID 738 | inhibition, % at 10 µM | actives 5% (n = 98,000) | efflux-deficient yeast background strain, growth absorbance A615, 16 h
* hit, by the source's call; . = no result shown. Unless noted, no stated cut-off is given here; in the data, active means inhibition above about 30%; inactive means the rest.

SMILES | Ecoli tolC | PostGolgi yeast | Ecoli WT expand | PostGolgi ctrl
COC(=O)COc1ccc(S(=O)(=O)Nc2ccc(NC(C)=O)cc2)cc1C | 4 | -2 | 2 | 5
Cc1ccc(-c2cc(C(=O)Nc3cc(C)on3)c3ccccc3n2)c(C)c1 | 46 | 0 | -5 | 37*
O=C(CSc1nnnn1C1CCCCC1)NCCc1ccccc1 | 16 | -4 | 8 | -5
Cc1ccc(-c2cc(-c3ccccc3Cl)[nH]n2)c(O)c1 | 17 | -15 | 13 | 38*
COC(=O)c1sccc1NC(=O)CSc1ccccc1NS(=O)(=O)c1ccc(F)cc1 | . | 7 | -10 | 11
Clc1cccc(Cl)c1/C=C/c1nc2ccccc2[nH]1 | . | 8 | -5 | 66*
CCN1C(=O)C2C(C1=O)N1C(c3cccs3)C3C(=O)N(CC)C(=O)C3N1C2c1cccs1 (stereo unspecified) | . | 11 | -8 | 0
CCOCCCNCC(=O)Nc1ccccc1N1CCOCC1 | -17 | -1 | 4 | 6
COc1ccccc1NC(=O)c1ccc(N)cc1 | -2 | -3 | 2 | 0
O=C(NC1CCCC1)c1noc2c1CCCCC2 | . | -2 | 4 | 11
COc1ccc(C(=O)NCC2OCCc3ccccc32)c(O)c1 (stereo unspecified) | 9 | 0 | 0 | 6
CCCNS(=O)(=O)c1ccc(CCC(=O)N2CCOCC2)cc1 | -26 | -7 | -1 | 5
Cc1c(N2C(=O)/C(=C\c3cccc4ccccc34)SC2=S)c(=O)n(-c2ccccc2)n1C | . | -2 | -8 | 54*
CCN(CC)C(=O)COC(=O)c1cc(-c2ccc(OC)cc2)nc2ccccc12 | . | 1 | -26 | 40*
COC(=O)c1ccc(NC(=O)c2cn(-c3ccccc3)nc2-c2ccncc2)cc1 | . | 72* | -12 | 32*
CC1=CC(=NOC(=O)/C=C/c2ccccc2)C=C(C)C1=O | . | 0 | -4 | -3
Cc1ccc(C(C)C)c(Oc2nnnn2-c2ccccc2)c1 | 92* | 0 | 8 | 21
COc1ccc(Cn2nnnc2CN2CCC(c3nc4ccccc4s3)CC2)cc1 | 24 | 5 | -9 | 26
O=C(Nc1cc(C(F)(F)F)ccc1-n1cncn1)c1ccc(-c2ccccc2)cc1 | . | 76* | -19 | 13
O=C(COC(=O)C12CC3CC(CC(C3)C1)C2)NC12CC3CC(CC(C3)C1)C2 | . | 13 | -3 | 33*
Cc1ccc2nc(NC(=O)CCn3c(=O)sc4ccccc43)sc2c1 | . | 5 | 1 | 70*
C=CC1=C(C(=O)O)N2C(=O)C(NC(=O)Cc3ccccc3)C2SC1 (stereo unspecified) | . | 2 | 33 | 5
CC1(C)CC(=O)C2=C(C1)N=c1s/c(=C/c3ccc(F)c(F)c3)c(=O)n1C2c1ccc(F)cc1 (stereo unspecified) | . | 23 | 0 | 31*
Cc1ccc(NC(=S)N2CCC(c3nc4ccccc4s3)CC2)cc1 | . | 1 | 2 | 10
Cc1cccc(-n2ncc3c(N)ncnc32)c1 | 12 | 2 | -8 | 2
SMILES | Ecoli tolC | PostGolgi yeast | Ecoli WT expand | PostGolgi ctrl
Cc1cc2n(n1)C(c1cn(-c3ccccc3)nc1C)Nc1ccccc1-2 (stereo unspecified) | -14 | -3 | -1 | 14
Cc1cc(C)cc(N(CC(=O)NCc2ccc3c(c2)OCO3)C(=O)CCC(=O)Nc2ccccn2)c1 | 9 | 4 | -5 | 1
CCCC(c1nnnn1Cc1ccc(OC)cc1)N1CCC(C(N)=O)CC1 (stereo unspecified) | -14 | 7 | 2 | 9
O=C(/C=C/c1ccc(Cl)cc1)c1cccnc1 | . | 39* | 20 | 16
Cc1cc(=O)oc2c(CN3CCCCC3)c(O)c(Cl)cc12 | 1 | 38* | -6 | -3
COc1ccc(C2C3=C(CCCC3=O)Nc3nc(C(F)(F)F)nn32)c(OC)c1OC (stereo unspecified) | 3 | -6 | 1 | -4
COc1cc2c(cc1OC)C(C)N(C(=O)CCN1C(=O)C3C4C=CC(C4)C3C1=O)CC2 (stereo unspecified) | -9 | 6 | -18 | -3
O=c1cc(N2CCCCC2)c(-c2ccccc2)nn1Cc1ccc(Cl)cc1Cl | . | 2 | -13 | 28
COc1c(N2CCN(C(=S)NCc3ccccc3)C(C)C2)c(F)cc2c(=O)c(C(=O)O)cn(C3CC3)c12 (stereo unspecified) | . | -2 | 88* | 24
CCOC(=O)c1ccc(NC(=O)CCc2nc(-c3ccccc3Cl)no2)cc1 | 99* | -3 | 5 | 17
CN=C(Nc1ccccc1OC)SC1CC(=O)N(c2ccc(C(=O)OC)cc2)C1=O (stereo unspecified) | . | 5 | -14 | 3
COc1ccc(O)c(-c2cc(-c3cccs3)[nH]n2)c1 | 17 | -6 | 24 | 11
O=C(O)C1CCCCC1C(=O)Nc1ccccc1F (stereo unspecified) | -9 | -12 | 1 | 42*
O=C(O)CCC(=O)N1CCc2cc(S(=O)(=O)N3CCC(Cc4ccccc4)CC3)ccc21 | 100* | 5 | -12 | .
Cc1ccc(-c2nc(SCC(N)=O)c(C#N)c3c2CCCC3)cc1 | . | 7 | -8 | 44*

Screening data (PubChem)
